The results in this text go back to ChEMBL document CHEMBL1126564, “Synthesis and antimicrobial evaluation of a series of 7-[3-amino (or aminomethyl)-4-aryl (or cyclopropyl)-1-pyrrolidinyl]-4-quinolone- and -1,8-naphthyridone-3-carboxylic acids” (1993).

Values after ≈ are worked out from the molar mass of the structure shown.

Common to all, as to type: functional
For one test, the system named is Enterococcus faecalis. Description: Minimum inhibitory concentration against […] MGH-2. To be noted: Enterococcus faecalis; read-out: MIC. Put shortly:
(§1)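 Standard microdilution method against a panel of five Gram-negative and five Gram-positive bacterial strains. The MIC (µg/mL) was recorded for each strain.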

Another test relates to Providencia rettgeri. Description: Minimum inhibitory concentration against Providencia rettgeri M-1771. To be noted: Providencia rettgeri; read-out: MIC. In a few lines: as §1
The test system of a further test is Pseudomonas aeruginosa. Description: Minimum inhibitory concentration against Pseudomonas aeruginosa UI-18. To be noted: Pseudomonas aeruginosa; read-out: MIC. Put shortly:
as §1

The next test relates to Escherichia coli. Description: Minimum inhibitory concentration against Escherichia coli Vogel. The note with it: Escherichia coli; read-out: MIC. In a few lines:
as §1

The next test has as its system Streptococcus pyogenes. Description: Minimum inhibitory concentration against Streptococcus pyogenes C-203. The note with it: Streptococcus pyogenes; read-out: MIC. In a few lines: as §1
The next test concerns Klebsiella pneumoniae. Description: Minimum inhibitory concentration against Klebsiella pneumoniae MGH-2. The note with it: Klebsiella pneumoniae; read-out: MIC. Put shortly:
as §1

The test system of test [1] is Staphylococcus aureus. Description: Minimum inhibitory concentration against Staphylococcus aureus UC-76. To be noted: Staphylococcus aureus; read-out: MIC. Put shortly: as §1
Test [2] concerns Staphylococcus aureus. Kind of test: Minimum inhibitory concentration against Staphylococcus aureus H-228. To be noted: Staphylococcus aureus; read-out: MIC. In a few lines:
as §1

The subject of the next test is Enterobacter cloacae. Description: Minimum inhibitory concentration against […] MA-2646. To be noted: Enterobacter cloacae; read-out: MIC. In a few lines:
as §1

A further test relates to Streptococcus pneumoniae. Description: Minimum inhibitory concentration against Streptococcus pneumoniae SV-1. To be noted: Streptococcus pneumoniae; read-out: MIC. Put shortly:
as §1

By MIC is commonly meant the lowest concentration that inhibits growth of the organism. Consider `CCOC(=O)C1CC1C1CN(c2nc3c(cc2F)c(=O)c(C(=O)O)cn3C2CC2)CC1N` (trans isomer), for which the MIC in the test with Enterococcus faecalis came out at 1.6 µg/mL (≈ 3.6 µM); with Providencia rettgeri, 6.3 µg/mL (≈ 14.2 µM); with Pseudomonas aeruginosa it was 2.5 µg/mL (≈ 5.62 µM); with Escherichia coli, 1.6 µg/mL (≈ 3.6 µM); in the test on Streptococcus pyogenes, 1.6 µg/mL (≈ 3.6 µM); in the test with Klebsiella pneumoniae, 3.1 µg/mL (≈ 6.97 µM). In addition, the minimum inhibitory concentration (MIC) in the test with Staphylococcus aureus [1] turned out to be 0.4 µg/mL (≈ 0.9 µM); in the test with Staphylococcus aureus [2], 1.6 µg/mL (≈ 3.6 µM); with Enterobacter cloacae it was 1.6 µg/mL (≈ 3.6 µM); in the test on Streptococcus pneumoniae, 1.6 µg/mL (≈ 3.6 µM).
As for `NC1CN(c2nc3c(cc2F)c(=O)c(C(=O)O)cn3C2CC2)CC1c1ccc(O)cc1` (trans isomer), the MIC is 0.1 µg/mL (≈ 0.236 µM) in the test with Enterococcus faecalis; 0.4 µg/mL (≈ 0.942 µM) with Providencia rettgeri; 1.6 µg/mL (≈ 3.77 µM) with Pseudomonas aeruginosa; 0.1 µg/mL (≈ 0.236 µM) in the test on Escherichia coli; 0.2 µg/mL (≈ 0.471 µM) in the test with Streptococcus pyogenes; 0.2 µg/mL (≈ 0.471 µM) in the test with Klebsiella pneumoniae. Besides, the minimal inhibitory concentration (MIC) in the test with Staphylococcus aureus [1] came to 0.1 µg/mL (≈ 0.236 µM); in the test with Staphylococcus aureus [2] it was 0.4 µg/mL (≈ 0.942 µM); in the test with Enterobacter cloacae, 0.1 µg/mL (≈ 0.236 µM); in the test on Streptococcus pneumoniae, 0.2 µg/mL (≈ 0.471 µM).
`Nc1c(F)c(N2CC(N)C(c3ccc(O)cc3)C2)c(F)c2c1c(=O)c(C(=O)O)cn2C1CC1` (trans isomer): the MIC in the test with Enterococcus faecalis amounted to 0.05 µg/mL (≈ 0.11 µM); in the test with Providencia rettgeri, 0.1 µg/mL (≈ 0.219 µM); with Pseudomonas aeruginosa, 0.8 µg/mL (≈ 1.75 µM); in the test with Escherichia coli, 0.05 µg/mL (≈ 0.11 µM); with Streptococcus pyogenes it was 0.1 µg/mL (≈ 0.219 µM); with Klebsiella pneumoniae, 0.05 µg/mL (≈ 0.11 µM). For the same compound, the MIC came out at 0.013 µg/mL (≈ 0.0285 µM) in the test with Staphylococcus aureus [1], 0.05 µg/mL (≈ 0.11 µM) with Staphylococcus aureus [2], 0.05 µg/mL (≈ 0.11 µM) in the test with Enterobacter cloacae and 0.05 µg/mL (≈ 0.11 µM) in the test on Streptococcus pneumoniae.
Regarding `COC(=O)c1ccc(C2CN(c3nc4c(cc3F)c(=O)c(C(=O)O)cn4C3CC3)CC2N)cc1` (trans isomer), the MIC in the test with Enterococcus faecalis is 0.4 µg/mL (≈ 0.858 µM); with Providencia rettgeri, 0.8 µg/mL (≈ 1.72 µM); in the test with Pseudomonas aeruginosa, 3.1 µg/mL (≈ 6.65 µM); with Escherichia coli, 0.4 µg/mL (≈ 0.858 µM); with Streptococcus pyogenes it was 0.8 µg/mL (≈ 1.72 µM); with Klebsiella pneumoniae, 0.4 µg/mL (≈ 0.858 µM). Further, the MIC amounted to 0.1 µg/mL (≈ 0.214 µM) in the test on Staphylococcus aureus [1], 0.2 µg/mL (≈ 0.429 µM) in the test with Staphylococcus aureus [2], 0.4 µg/mL (≈ 0.858 µM) in the test on Enterobacter cloacae and 0.8 µg/mL (≈ 1.72 µM) in the test with Streptococcus pneumoniae.
For the compound `NCc1cccc(C2CN(c3nc4c(cc3F)c(=O)c(C(=O)O)cn4C3CC3)CC2CN)c1` (trans isomer), the MIC with Enterococcus faecalis is 1.6 µg/mL (≈ 3.54 µM); in the test with Providencia rettgeri, 6.3 µg/mL (≈ 14 µM); in the test on Pseudomonas aeruginosa, 12.5 µg/mL (≈ 27.7 µM); with Escherichia coli it was 3.1 µg/mL (≈ 6.87 µM); in the test on Streptococcus pyogenes, 0.2 µg/mL (≈ 0.443 µM); in the test on Klebsiella pneumoniae it was 3.1 µg/mL (≈ 6.87 µM). Further, the minimal inhibitory concentration (MIC) in the test on Staphylococcus aureus [1] was 0.8 µg/mL (≈ 1.77 µM); in the test on Staphylococcus aureus [2], 3.1 µg/mL (≈ 6.87 µM); in the test on Enterobacter cloacae, 3.1 µg/mL (≈ 6.87 µM); with Streptococcus pneumoniae, 0.8 µg/mL (≈ 1.77 µM).
Regarding `CC(C)c1ccc(C2CN(c3nc4c(cc3F)c(=O)c(C(=O)O)cn4C3CC3)CC2N)cc1` (trans isomer), the MIC in the test with Enterococcus faecalis was determined as 0.4 µg/mL (≈ 0.888 µM); in the test on Providencia rettgeri, 1.6 µg/mL (≈ 3.55 µM); with Pseudomonas aeruginosa, 6.3 µg/mL (≈ 14 µM); in the test on Escherichia coli it was 0.4 µg/mL (≈ 0.888 µM); with Streptococcus pyogenes it was 0.4 µg/mL (≈ 0.888 µM); with Klebsiella pneumoniae it was 0.8 µg/mL (≈ 1.78 µM). Also, the MIC in the test with Staphylococcus aureus [1] stood at 0.1 µg/mL (≈ 0.222 µM); in the test on Staphylococcus aureus [2], 0.2 µg/mL (≈ 0.444 µM); with Enterobacter cloacae, 0.8 µg/mL (≈ 1.78 µM); with Streptococcus pneumoniae it was 0.4 µg/mL (≈ 0.888 µM).
For `NC1CN(c2nc3c(cc2F)c(=O)c(C(=O)O)cn3C2CC2)CC1c1ccc(Cl)c(Cl)c1` (trans isomer), the MIC in the test on Enterococcus faecalis amounted to 0.2 µg/mL (≈ 0.419 µM); in the test on Providencia rettgeri, 0.8 µg/mL (≈ 1.68 µM); with Pseudomonas aeruginosa, 3.1 µg/mL (≈ 6.49 µM); in the test with Escherichia coli, 0.4 µg/mL (≈ 0.838 µM); with Streptococcus pyogenes, 0.4 µg/mL (≈ 0.838 µM); with Klebsiella pneumoniae, 0.4 µg/mL (≈ 0.838 µM). The MIC in the test with Staphylococcus aureus [1] was determined as 0.05 µg/mL (≈ 0.105 µM); in the test with Staphylococcus aureus [2] it was 0.1 µg/mL (≈ 0.21 µM); in the test with Enterobacter cloacae, 0.4 µg/mL (≈ 0.838 µM); in the test on Streptococcus pneumoniae, 0.2 µg/mL (≈ 0.419 µM).
On to `COc1ccccc1C1CN(c2c(F)cc3c(=O)c(C(=O)O)cn(C4CC4)c3c2F)CC1N` (trans isomer), for which the minimum inhibitory concentration (MIC) in the test on Enterococcus faecalis came to 0.1 µg/mL (≈ 0.22 µM); in the test on Providencia rettgeri, 0.8 µg/mL (≈ 1.76 µM); with Pseudomonas aeruginosa, 3.1 µg/mL (≈ 6.81 µM); in the test on Escherichia coli, 0.2 µg/mL (≈ 0.439 µM); in the test on Streptococcus pyogenes, 0.1 µg/mL (≈ 0.22 µM); in the test with Klebsiella pneumoniae, 0.4 µg/mL (≈ 0.878 µM). The minimal inhibitory concentration (MIC) with Staphylococcus aureus [1] was 0.025 µg/mL (≈ 0.0549 µM); in the test with Staphylococcus aureus [2], 0.05 µg/mL (≈ 0.11 µM); with Enterobacter cloacae it was 0.4 µg/mL (≈ 0.878 µM); with Streptococcus pneumoniae it was 0.1 µg/mL (≈ 0.22 µM).
With `COc1ccc(C2CN(c3nc4c(cc3F)c(=O)c(C(=O)O)cn4C3CC3)CC2N)cc1` (trans isomer), the minimum inhibitory concentration (MIC) in the test with Enterococcus faecalis amounted to 0.2 µg/mL (≈ 0.456 µM); in the test on Providencia rettgeri, 0.4 µg/mL (≈ 0.912 µM); in the test on Pseudomonas aeruginosa, 1.6 µg/mL (≈ 3.65 µM); in the test with Escherichia coli, 0.1 µg/mL (≈ 0.228 µM); in the test with Streptococcus pyogenes, 0.1 µg/mL (≈ 0.228 µM); in the test with Klebsiella pneumoniae, 0.2 µg/mL (≈ 0.456 µM). The MIC in the test on Staphylococcus aureus [1] was 0.05 µg/mL (≈ 0.114 µM); in the test with Staphylococcus aureus [2], 0.1 µg/mL (≈ 0.228 µM); in the test with Enterobacter cloacae, 0.1 µg/mL (≈ 0.228 µM); with Streptococcus pneumoniae, 0.1 µg/mL (≈ 0.228 µM).
Regarding `CN(C)c1ccc(C2CN(c3nc4c(cc3F)c(=O)c(C(=O)O)cn4C3CC3)CC2N)cc1` (trans isomer), the MIC with Enterococcus faecalis worked out at 0.2 µg/mL (≈ 0.443 µM); with Providencia rettgeri, 0.4 µg/mL (≈ 0.886 µM); with Pseudomonas aeruginosa it was 3.1 µg/mL (≈ 6.87 µM); in the test on Escherichia coli, 0.2 µg/mL (≈ 0.443 µM); with Streptococcus pyogenes, 0.2 µg/mL (≈ 0.443 µM); in the test on Klebsiella pneumoniae, 0.4 µg/mL (≈ 0.886 µM). The minimum inhibitory concentration (MIC) with Staphylococcus aureus [1] came out at 0.025 µg/mL (≈ 0.0554 µM); in the test with Staphylococcus aureus [2], 0.05 µg/mL (≈ 0.111 µM); with Enterobacter cloacae, 0.2 µg/mL (≈ 0.443 µM); in the test on Streptococcus pneumoniae it was 0.2 µg/mL (≈ 0.443 µM).
